L929 necroptosis – L929 zVAD cell death inhibition. L929 zVAD necroptosis rescue, ATP luminescence, 24 h; with zVAD 60 µM. viability rescue, % at 10 µM. hit rate 0.38% among 220,000. AID 1377;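 active means activation, scaled between plate controls, above about 75%, limit read from the data; inactive means activation under that limit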;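 further: 0% = zVAD with DMSO and 100% = DMSO alone without zVAD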
TNF necrop inh – TNF-alpha cell death inhibition in Jurkat FADD-/- cells. Jurkat FADD-/- TNF necroptosis rescue, ATP luminescence, 24 h; 0 = TNF only, 100 = no-TNF cells. activation (protection from cell death), % at 10 µM. hit rate 0.068% among 220,000. AID 463075;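 active means activation, meaning protection from cell death, of at least 50% relative to plate controls; inactive means activation below 50%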;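 further: necroptosis triggered by 40 ng/mL TNF-alpha added together with compound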
TNAP inh hiacc – TNAP (human) inhibition, high acceptor | P05186 | purified TNAP, CDP-star luminescence, 1 M DEA | inhibition, % at 20 µM | hit rate 0.03% among 200,000;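 active means over 50% inhibition of tissue-nonspecific alkaline phosphatase at 20 µM in the single-dose screen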;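 further: plate controls were DMSO wells for no effect and EDTA-quenched wells as full inhibition for full effect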
Target sequence (P05186 whole entry, looked up): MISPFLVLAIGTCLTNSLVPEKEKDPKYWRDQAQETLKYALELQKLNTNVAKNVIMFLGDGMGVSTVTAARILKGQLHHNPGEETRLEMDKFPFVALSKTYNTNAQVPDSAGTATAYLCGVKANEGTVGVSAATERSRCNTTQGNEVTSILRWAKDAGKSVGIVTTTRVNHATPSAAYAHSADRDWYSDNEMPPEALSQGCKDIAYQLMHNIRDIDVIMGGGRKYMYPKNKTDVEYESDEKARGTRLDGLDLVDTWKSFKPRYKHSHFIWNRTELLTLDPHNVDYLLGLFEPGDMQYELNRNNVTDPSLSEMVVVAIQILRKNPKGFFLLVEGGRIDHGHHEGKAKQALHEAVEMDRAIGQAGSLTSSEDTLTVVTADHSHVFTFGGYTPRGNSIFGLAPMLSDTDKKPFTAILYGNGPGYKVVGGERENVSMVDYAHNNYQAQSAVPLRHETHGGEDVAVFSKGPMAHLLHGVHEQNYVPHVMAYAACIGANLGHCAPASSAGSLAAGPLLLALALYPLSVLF
sdo1 growth – compounds rescuing growth of sdo1-depleted yeast, bone marrow failure model; S. cerevisiae sdo1-depleted JHY4D growth rescue, OD600 30 h; hits give high values; pdr5 snq2 efflux-pump mutant strain; z-score at 10 µM; hit rate 0.21% among 140,000; AID 817;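 active means z-score above 3 at both the 24 hr and the 30 hr optical density reads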;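 further: z-score against mean and SD of all compound wells on the same plate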
TNAP act hiacc – increases human TNAP activity under high phosphate acceptor concentration; purified TNAP, CDP-star luminescence, 1 M DEA, 30 min; hits give high values; 0 = EDTA background, 1 = DMSO-only activity; P05186; 200,000 tested, under 10 active; activation factor at 20 µM;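 active means activation factor at least 2 at 20 µM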
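Assay system: human TNAP; Input: enzyme diluted 1/800 final; Reagent: CDP-star luminogenic substrate at 100 µM final; Timing: 30 min, room temperature; Signal: luminescence; Evaluation: TNAP activation factor scaled between EDTA and DMSO control wells.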
TNAP inh no acc – blocks human TNAP activity with no phosphate acceptor present; P05186; AID 1012; hit rate 0.26% among 200,000; purified TNAP, CDP-star luminescence, 30 min; inhibition, % at 20 µM;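 active means tissue-nonspecific alkaline phosphatase inhibition above about 50% at 20 µM in the single-dose screen, limit read from the data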;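 further: 0% = DMSO negative control and 100% = EDTA positive control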
The depositor's hits bear a star; x = no result given. Rows were chosen to be rich in hits. Some 0.81% of all compounds tested hit in one or more screens of this group.

SMILES	L929 necroptosis	TNF necrop inh	TNAP inh hiacc	sdo1 growth	TNAP act hiacc	TNAP inh no acc
Cc1ccsc1/C=c1\sc2ncnn2c1=O	0	0	24	-0.64	0.8	84*
CC(=O)c1c(C(C)=O)c(C)n(-c2cccc([N+](=O)[O-])c2)c1C	1	0	0	0.21	1	-6
COc1ccc(C2CC(=O)N(C)c3ccccc3S2)cc1 (stereo unspecified)	29	-4	-4	x	1	-11
O=C(CCCCN1CCCCC1)c1ccc2c(c1)Cc1ccccc1-2	4	-1	-6	x	1.1	-4
N#Cc1c(NC(=O)CSc2nnc(-c3ccccc3)o2)sc2c1CCCC2	0	-1	63*	0.03	0.4	4
Cc1cc(C)c2c(N=NN(C)C)[nH]nc2n1	1	-5	-2	-0.52	1	52*
S=C(Nc1ccccc1)N1N=CCC1c1ccccc1 (stereo unspecified)	3	91*	2	0.1	1	-8
COc1ccc(-c2nc3cc(NC(=O)Cc4ccc(OC)c(OC)c4)ccc3o2)cc1	89*	0	-24	1.4	1.2	-95
Cc1nn(CCCC(=O)N2CCN(c3ccc(F)cc3)CC2)c(C)c1[N+](=O)[O-]	1	-3	-4	x	1	-12
O=c1ccc(Oc2nc(N3CCCCC3)nc(N3CCCCC3)n2)n[nH]1	0	-2	-6	-0.82	1.1	-12
COc1ccc(/C=N/NC(=O)c2cc(C34CC5CC(CC(C5)C3)C4)[nH]n2)cc1O	3	-13	3	-0.41	1	94*
C/C(=N\NC(=O)C(=O)N/N=C(\C)c1cccc(O)c1)c1cccc(O)c1	1	1	-3	x	1	55*
COc1ccccc1-c1nc(SCc2ccccn2)n[nH]1	x	x	-1	1.5	1	84*
CC(Nc1nc(-c2ccc3c(c2)NC(=O)CO3)cs1)c1ccccc1 (stereo unspecified)	61	83*	-5	x	1.1	-5
CN1CCN(CC(O)COCCOc2ccc(Br)cc2)CC1 (stereo unspecified)	0	3	0	-0.28	1	-8
CS(=O)(=O)n1nc(-c2ccc(Cl)cc2)nc1SCc1ccccc1	0	2	0	0.1	1	68*
CS(=O)(=O)N1CCSC1c1ccc(Br)cc1 (stereo unspecified)	0	1	x	x	x	x
COc1ccc(Nc2nnc(-c3ccc(N4CCOCC4)c([N+](=O)[O-])c3)c3ccccc23)cc1	82*	-16	4	-0.31	1	0
CC(C)(C)NC(=O)Cn1nnc(-c2ccc(S(C)(=O)=O)cc2)n1	0	1	-2	1.1	1	-10
CN(CCNC(=O)c1ccc(/C=N/O)nc1)Cc1ccccc1	1	3	4	1.2	1	-3
O=C(Nc1ccc(-c2nnc(-c3ccccc3)o2)cc1)C(F)(F)F	1	-2	-4	-0.94	1	-12
CCNc1nc(NC(C)(C)C)nc(N(C#N)CC)n1	2	0	3	-0.5	1	-4
O=C(N/N=C\c1cccc([N+](=O)[O-])c1O)C1COc2ccccc2O1 (stereo unspecified)	0	2	10	1.2	0.9	53*
CC(C)(C)C1CCc2sc(C(=O)NNC(=O)CCl)cc2C1 (stereo unspecified)	0	-16	-7	x	1.1	-104
CCN(c1ccccc1)S(=O)(=O)c1ccc(C(=O)NCCCn2ccnc2)cc1	1	0	-2	x	1	1
SMILES	L929 necroptosis	TNF necrop inh	TNAP inh hiacc	sdo1 growth	TNAP act hiacc	TNAP inh no acc
CC(C)COc1cccc(C(=O)NC(=S)Nc2cccc(NC(=O)c3ccccc3Cl)c2)c1	0	1	3	-0.33	1	-9
CC[n+]1c(/C=C/c2ccc(N(C)C)cc2)ccc2ccccc21	2	-11	60*	-1.6	0.4	60*
Cc1cc(C)cc(NC(=O)c2ccc(CSc3nnnn3C)cc2)c1	1	9	-5	-0.09	1.1	-2
O=C(NC(=S)NCc1nc2ccccc2[nH]1)c1ccccc1F	12	3	0	x	1	-36
CCC(C)N(C)C1CCN(C(=S)Nc2cccc(SC)c2)CC1 (stereo unspecified)	1	0	-3	x	1	-1
Cc1c(CCOC(=O)C23CC4CC(CC(C4)C2)C3)sc[n+]1CC#N	8	-1	-2	x	1	57*
CCCCc1nc(SCC(=O)Nc2ccc(S(N)(=O)=O)cc2)n[nH]1	1	0	-1	0.95	1	60*
N#Cc1c(NC(=O)CSc2nnc(-c3ccncc3)n2CC2CCCO2)sc2c1CCCC2 (stereo unspecified)	0	-3	51*	0.98	0.5	29
O=c1[nH]c(CN2CCN(S(=O)(=O)/C=C/c3ccccc3)CC2)nc2cc(Cl)ccc12	0	-11	x	x	x	x
O=c1/c(=C/c2cccc3ccccc23)sc2ncnn12	4	-1	-4	-1.1	1	16
Cc1nnc(Sc2cc(C(=O)NCc3ccco3)c3ccccc3n2)s1	97*	0	-1	0.23	1	-5
CN(C(=O)CCc1ccccc1)c1nnc(-c2ccncc2)s1	2	3	-8	x	1.1	-10
CCCCNC(=O)c1ccc2c(c1)ncn2C1CCCC1	4	3	-4	-0.19	1	-16
Cc1c(C(=O)O)cccc1-c1ccc(/C=N/Nc2ccc(Br)cc2)o1	0	2	-1	-0.81	1	-7
Cc1ccc(-c2cc(C(=O)O)n[nH]2)s1	2	-1	-1	x	1	77*
O=C(OC(C(=O)Nc1ccc([N+](=O)[O-])cc1Br)c1ccccc1)c1ccccc1 (stereo unspecified)	0	76*	-5	x	1	-14
CCc1cccc(CC)c1NC(=O)COC(=O)CC1c2ccccc2CCN1S(=O)(=O)c1ccccc1 (stereo unspecified)	0	3	-10	-0.52	1.1	-79
O=C(Nc1cccc2ccccc12)c1ccc(Br)o1	0	-1	-5	-0.21	1	-10
CC1(C)CC(=O)C(N=Nc2cccnc2)=C(O)C1	1	0	x	x	x	x
O=S(=O)(c1ccc(Br)cc1)c1cnc2ccccc2n1	47	5	-1	x	1	-4
Nc1nnc(CSc2ccc(Cl)cc2)s1	104*	23	-3	3.6	1	-10
CCc1nc2cc(CC(=O)O)ccc2o1	0	-4	0	1.6	1	-6
O=C(O)/C=C\C(=O)NNC(=O)c1cc(-c2ccccc2)n[nH]1	0	4	x	x	x	x
Cn1cccc1-c1cc(C(=O)O)[nH]n1	x	x	2	0.71	1	70*
CCCn1c(O)c(N=NC(=O)c2ccco2)c2ccccc21	0	0	0	1.9	1	13
C/C(CC(=O)Nc1ccccc1Br)=N\NC(=O)C(=O)N1CCCC1	0	-2	4	0.02	1	66*
Cc1ccc(-c2nc(N=Nc3ccc(O)cc3)n[nH]2)cc1	3	-1	33	0.21	0.7	68*

Assay outcomes: PubChem, several laboratories
